Data: ChEMBL document CHEMBL4196022, “Alkynyl-containing phenylthiazoles: Systemically active antibacterial agents effective against methicillin-resistant Staphylococcus aureus (MRSA)” (Eur J Med Chem, 2018)
Values after ≈ are worked out from the molar mass of the structure shown. Active and inactive are the calls of the source. No cut-off for these calls is given here. Positions of bridges follow the written chain, without caps; N, C: chain ends. Non-standard residues stand in square brackets, D forms with d. Residues, ends and D or L forms follow the SMILES beside them. *: point of attachment. Ileψ(thiazoline)Cys = CC[C@H](C)[C@H](N)C1=N[C@H](C(=O)*)CS1; dOrn = NCCC[C@@H](N)C(=O)O

What was measured:
[1] = target: T1, Undecaprenyl-diphosphatase (Escherichia coli (strain K12), UniProt P60932); experiment: Inhibition of Escherichia coli UPPP expressed in Escherichia coli C41(DE3) using FPP as substrate preincubated for 15 mins followed by substrate addition measured after 20 mins by malachite green assay
T1 sequence (P60932 whole entry): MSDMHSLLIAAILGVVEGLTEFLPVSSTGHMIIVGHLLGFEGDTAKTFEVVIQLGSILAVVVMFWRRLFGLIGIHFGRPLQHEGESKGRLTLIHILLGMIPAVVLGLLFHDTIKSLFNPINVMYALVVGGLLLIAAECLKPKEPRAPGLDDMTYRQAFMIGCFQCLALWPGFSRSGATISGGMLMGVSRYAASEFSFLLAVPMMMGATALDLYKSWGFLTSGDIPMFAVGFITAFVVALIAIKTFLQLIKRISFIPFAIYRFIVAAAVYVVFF

Staphylococcus aureus [2] = experiment: Antibacterial activity against methicillin-resistant Staphylococcus aureus NRS107 after 20 hrs by broth microdilution assay; assay type: functional; conditions: NRS107, 20 h
How it was run: (§1)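 Broth microdilution per CLSI in cation-adjusted Mueller Hinton broth. Compounds serially diluted, in triplicate. Incubation at 37 °C for at least 20 hours. MIC taken as the lowest concentration with no visible bacterial growth.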

Staphylococcus aureus [3] = experiment: Antibacterial activity against methicillin-resistant Staphylococcus aureus USA300 after 20 hrs by broth microdilution assay; assay type: functional; conditions: USA300, 20 h; how it was run: as §1
Staphylococcus aureus [4] = experiment: Bactericidal activity against methicillin-resistant Staphylococcus aureus USA300 up to 18 hrs by broth microdilution assay; assay type: functional; conditions: USA300, 18 h, read-out: MBC99.9
Staphylococcus aureus [5] = experiment: Bactericidal activity against methicillin-resistant Staphylococcus aureus NRS107 up to 18 hrs by broth microdilution assay; assay type: functional; conditions: NRS107, 18 h, read-out: MBC99.9
Staphylococcus aureus [6] = experiment: Antibacterial activity against methicillin-resistant Staphylococcus aureus NRS119 after 20 hrs by broth microdilution assay; assay type: functional; conditions: NRS119, 20 h; how it was run: as §1
Staphylococcus aureus [7] = experiment: Bactericidal activity against methicillin-resistant Staphylococcus aureus NRS119 up to 18 hrs by broth microdilution assay; assay type: functional; conditions: NRS119, 18 h, read-out: MBC99.9
Staphylococcus aureus [8] = experiment: Antibacterial activity against vancomycin-resistant Staphylococcus aureus VRS10 after 20 hrs by broth microdilution assay; assay type: functional; conditions: VRS10, 20 h; how it was run: as §1
Staphylococcus aureus [9] = experiment: Bactericidal activity against methicillin resistant vancomycin-resistant Staphylococcus aureus VRS10 up to 18 hrs by broth microdilution assay; assay type: functional; conditions: VRS10, 18 h, read-out: MBC99.9
Staphylococcus aureus [10] = experiment: Antibacterial activity against vancomycin-resistant Staphylococcus aureus VRS11a after 20 hrs by broth microdilution assay; assay type: functional; how it was run: as §1
Staphylococcus aureus [11] = experiment: Antibacterial activity against vancomycin-resistant Staphylococcus aureus VRS12 after 20 hrs by broth microdilution assay; assay type: functional; conditions: VRS12, 20 h; how it was run: as §1
Staphylococcus aureus [12] = experiment: Bactericidal activity against methicillin resistant vancomycin-resistant Staphylococcus aureus VRS12 up to 18 hrs by broth microdilution assay; assay type: functional; conditions: VRS12, 18 h, read-out: MBC99.9
How it was run: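 MBC set up from the MIC plates. Aliquots from wells with no growth spotted onto tryptic soy agar and incubated at 37 °C for at least 18 hours. MBC taken as the lowest concentration giving 99.9% inhibition of bacterial growth.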

Staphylococcus aureus [13] = experiment: Potency index, ratio of vancomycin MIC to compound MIC for antibacterial activity against vancomycin-resistant Staphylococcus aureus VRS10; assay type: functional
Staphylococcus aureus [14] = experiment: Potency index, ratio of vancomycin MIC to compound MIC for antibacterial activity against vancomycin-resistant Staphylococcus aureus VRS11a; assay type: functional
Staphylococcus aureus [15] = experiment: Potency index, ratio of vancomycin MIC to compound MIC for antibacterial activity against vancomycin-resistant Staphylococcus aureus VRS12; assay type: functional
Staphylococcus aureus [16] = experiment: Ratio of MBC to MIC for methicillin-resistant Staphylococcus aureus USA300; assay type: functional; conditions: read-out: Ratio
How it was run: (§2)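 MBC/MIC ratio. […] MBC by plating no-growth wells onto tryptic soy agar at 37 °C for at least 18 h; taken as the concentration giving 99.9% growth inhibition.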

Staphylococcus aureus [17] = experiment: Ratio of MBC to MIC for methicillin-resistant Staphylococcus aureus NRS107; assay type: functional; how it was run: as §2
Staphylococcus aureus [18] = experiment: Ratio of MBC to MIC for methicillin-resistant Staphylococcus aureus NRS119; assay type: functional; how it was run: as §2
Staphylococcus aureus [19] = experiment: Ratio of MBC to MIC for vancomycin-resistant Staphylococcus aureus VRS10; assay type: functional; how it was run: as §2
Staphylococcus aureus [20] = experiment: Ratio of MBC to MIC for vancomycin-resistant Staphylococcus aureus VRS11a; assay type: functional; how it was run: as §2
Staphylococcus aureus [21] = experiment: Ratio of MBC to MIC for vancomycin-resistant Staphylococcus aureus VRS12; assay type: functional; how it was run: as §2
Staphylococcus aureus [22] = experiment: Bactericidal activity against methicillin-resistant Staphylococcus aureus NRS123 (USA400) at 4 times MIC after 24 hrs by time kill assay; assay type: functional, organism-based
J774 = experiment: Cytotoxicity against mouse J774 cells assessed as reduction in cell viability up to 16 ug/ml after 24 hrs by MTS assay; assay type: cell-based; conditions: j774, 24 h
How it was run: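 J774 murine macrophages were grown in DMEM with 10% FBS at 37 °C, 5% CO2. Compounds were tested at 8, 16 and 32 μg/mL in triplicate for 24 h, with a DMSO-matched control. MTS was added for 4 h and absorbance read at 490 nm. Viability is given as % of DMSO control (mean ± SD); Student t-test with Holm-Sidak test.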

Staphylococcus aureus [23] = experiment: Antibacterial activity against methicillin-resistant Staphylococcus aureus NRS123 (USA400) infected in mouse J774 cells at 16 ug/ml after 24 hrs; assay type: functional, organism-based
How it was run: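 J774 macrophages grown in DMEM with 10% FBS at 37 °C, 5% CO2. Infected with USA400 at MOI ~100:1 for 1 h, then washed with gentamicin 50 μg/mL. Treated in triplicate wells for 24 h, washed with gentamicin again and lysed with 0.1% Triton X-100. Lysate plated on tryptic soy agar for 18–22 h; CFU/mL counted.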

HRT-18 cell line = experiment: Cytotoxicity against human HRT18 cells assessed as reduction in cell viability up to 32 ug/ml after 2 hrs by MTS assay; assay type: cell-based; conditions: hrt-18, 2 h
[24] = Selectivity index, ratio of toxic concentration for human HRT18 cells to MIC for methicillin-resistant Staphylococcus aureus; assay type: toxicity; conditions: read-out: Selectivity Index
Staphylococcus aureus [25] = experiment: Bactericidal activity against methicillin-resistant Staphylococcus aureus USA300 at 4 times MIC after 24 hrs by time kill assay; assay type: functional, organism-based
[26] = Apparent permeability from apical to basolateral side in human Caco2 cells at 10 uM after 60 mins by LC-MS/MS analysis; assay type: ADME, cell-based; conditions: caco-2, 1 h
How it was run: (§3)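 Caco-2 monolayers were seeded at 1 × 10^5 cells/cm2 and differentiated for three weeks. Test article was at 10 μM (1% DMSO) in HBSS-MES pH 6.5 or HBSS-HEPES pH 7.4 and added to the donor side. Incubation ran 60 min (A→B) or 40 min (B→A), and receiver buffer was analysed by LC/MS/MS. Lucifer yellow and fluorescein checked monolayer integrity. Efflux ratio = Papp(B→A)/Papp(A→B).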

[27] = Apparent permeability from basolateral to apical side in human Caco2 cells at 10 uM after 60 mins by LC-MS/MS analysis; assay type: ADME, cell-based; conditions: caco-2, 1 h
[28] = Efflux ratio of apparent permeability in human Caco2 cells at 10 uM after 60 mins by LC-MS/MS analysis; assay type: ADME, cell-based; conditions: caco-2, 1 h; how it was run: as §3

With `CC[C@H](C)[C@H](N)C1=N[C@H](C(=O)N[C@@H](CC(C)C)C(=O)N[C@H](CCC(=O)O)C(=O)N[C@H](C(=O)N[C@H]2CCCCNC(=O)[C@H](CC(N)=O)NC(=O)[C@@H](CC(=O)O)NC(=O)[C@H](Cc3cnc[nH]3)NC(=O)[C@@H](Cc3ccccc3)NC(=O)[C@H]([C@@H](C)CC)NC(=O)[C@@H](CCCN)NC2=O)[C@@H](C)CC)CS1` [BACITRACIN] ({Ileψ(thiazoline)Cys}-L[dE]IK[dOrn]I[dF]H[dD]N; lactam 4-C) the IC50 [1] was 5.6 µM.

Molecule `CCCC#Cc1ccc(-c2nc(C)c(/C(C)=N/NC(=N)N)s2)cc1` has an MIC (Staphylococcus aureus [2]) of 1 µg/mL (≈ 2.95 µM), an MIC (Staphylococcus aureus [3]) of 1 µg/mL (≈ 2.95 µM) and an MBC (Staphylococcus aureus [4]) of 8 µg/mL (≈ 23.6 µM). It also gave an MBC (Staphylococcus aureus [5]) of 1 µg/mL (≈ 2.95 µM), an MIC (Staphylococcus aureus [6]) of 1 µg/mL (≈ 2.95 µM) and an MBC (Staphylococcus aureus [7]) of 1 µg/mL (≈ 2.95 µM). The MIC (Staphylococcus aureus [8]) was 1 µg/mL (≈ 2.95 µM), the MBC (Staphylococcus aureus [9]) was 2 µg/mL (≈ 5.89 µM) and the MIC (Staphylococcus aureus [10]) was no more than 0.5 µg/mL. For the same molecule, the MIC (Staphylococcus aureus [11]) was 1 µg/mL (≈ 2.95 µM), the MBC (Staphylococcus aureus [12]) was 1 µg/mL (≈ 2.95 µM) and the Ratio (Staphylococcus aureus [13]) was greater than 100. For the same molecule, the Ratio (Staphylococcus aureus [14]) was greater than 100, the Ratio (Staphylococcus aureus [15]) was 16 and the Ratio (Staphylococcus aureus [16]) was 8. For the same molecule, the Ratio (Staphylococcus aureus [17]) was “<=3”, the Ratio (Staphylococcus aureus [18]) was “<=3” and the Ratio (Staphylococcus aureus [19]) was “<=3”. For the same molecule, the Ratio (Staphylococcus aureus [20]) was “<=3”, the Ratio (Staphylococcus aureus [21]) was “<=3” and the Activity (Staphylococcus aureus [22]) was “Active”. The Activity (J774) was “Non-Toxic”, the Activity (Staphylococcus aureus [23]) was “Active” and the Activity (HRT-18 cell line) was “Non-Toxic”. The selectivity ratio [24] was 7 to 31 and the Activity (Staphylococcus aureus [25]) was “Active”.

With `CNC(=C[N+](=O)[O-])NCCSCc1ccc(CN(C)C)o1` [RANITIDINE] the Papp [26] was 0.27 ×10⁻⁶ cm/s, the Papp [27] was 1.71 ×10⁻⁶ cm/s and the Ratio [28] was 6.3.
